Measurements from ChEMBL document CHEMBL1123806, “Effects of derivatives of kahweol and cafestol on the activity of glutathione S-transferase in mice” (1987).

Experiments:
[1] = molecular target: T1, Glutathione S-transferase Mu 1 (Mus musculus) (UniProt P10649); test: Ratio is the compound /control(Specific activity in small bowel mucosa(GST)); assay type: functional
T1 sequence (whole entry): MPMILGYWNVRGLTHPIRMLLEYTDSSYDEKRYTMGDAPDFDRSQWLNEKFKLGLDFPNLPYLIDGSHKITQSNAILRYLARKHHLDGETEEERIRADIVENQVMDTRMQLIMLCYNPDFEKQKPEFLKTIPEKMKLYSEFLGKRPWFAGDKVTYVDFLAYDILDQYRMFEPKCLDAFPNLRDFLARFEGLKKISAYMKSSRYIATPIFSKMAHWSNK
Method in brief: (§1)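 Mice (6-8 wk, groups of 4-5, semipurified diet) dosed po once daily for 3 days with 10 μmol in 0.2 mL cottonseed oil/10% ethanol. Vehicle-only controls. Killed 24 h after the last dose. Tissue homogenized in phosphate buffer pH 7.5, then spun at 100000g for 1 h to give cytosol. CDNB conjugation read at 340 nm, 30 °C, pH 6.5 phosphate, 5 mM GSH, 1 mM CDNB. Units µmol/min/mg protein, mean ± SD; ratio = treated/control.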

[2] = molecular target: T1, Glutathione S-transferase Mu 1 (Mus musculus); test: GST activity in the cytosols of liver of ICR/Ha mice, using 1-Chloro-2,4-dinitrobenzene as substrate; assay type: functional, tissue-based; method in brief: as §1
[3] = molecular target: T1, Glutathione S-transferase Mu 1 (Mus musculus); test: GST activity in the cytosols of the lung of ICR/Ha mice was determined by using 1-Chloro-2,4-dinitrobenzene as the substrate; assay type: functional; method in brief: as §1
[4] = species on record: Mus musculus; test: Ratio is the compound /control(SH in small bowel mucosa); assay type: functional
Method in brief: (§2)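 Same dosing: 10 μmol po daily for 3 days in cottonseed oil/10% ethanol, vehicle controls, tissues taken 24 h after the last dose. Homogenate (phosphate pH 7.5) used at once. Ellman method: equal volume 4% sulfosalicylic acid, then supernatant plus 9 volumes of 0.1 mM DTNB in 0.1 M phosphate pH 8.0. Read spectrophotometrically. Units µmol SH/g tissue, mean ± SD; ratio = treated/control.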

[5] = molecular target: T1, Glutathione S-transferase Mu 1 (Mus musculus); test: GST activity in the cytosols of the forestomach of ICR/Ha mice was determined by using 1-Chloro-2,4-dinitrobenzene as the substrate; assay type: functional, tissue-based; details: Stomach; method in brief: as §1
[6] = molecular target: T1, Glutathione S-transferase Mu 1 (Mus musculus); test: Ratio is the compound /control(Specific activity in lung); assay type: functional; method in brief: as §1
[7] = molecular target: T1, Glutathione S-transferase Mu 1 (Mus musculus); test: Ratio is the compound /control(Specific activity in liver(GST)); assay type: functional, tissue-based; method in brief: as §1
[8] = molecular target: T1, Glutathione S-transferase Mu 1 (Mus musculus); test: GST activity in the cytosols of small bowel mucosa of ICR/Ha mice was determined by using 1-Chloro-2,4-di nitrobenzene as the substrate.; assay type: functional; method in brief: as §1
[9] = Ratio is the compound /control(SH level in liver); assay type: functional, Mus musculus; method in brief: as §2
[10] = species on record: Mus musculus; test: Tissue acid-soluble sulfhydryl levels of small bowel mucosa of ICR/Ha mice.; assay type: functional; method in brief: as §2
[11] = molecular target: T1, Glutathione S-transferase Mu 1 (Mus musculus); test: Ratio is the compound /control(Specific activity in forestomach); assay type: functional, tissue-based; details: Stomach; method in brief: as §1
[12] = Tissue acid-soluble sulfhydryl levels of liver of ICR/Ha mice.; assay type: functional, Mus musculus; method in brief: as §2
[13] = species on record: Mus musculus; test: Tissue acid-soluble sulfhydryl levels of small bowel mucosa of ICR/Ha mice; assay type: functional; method in brief: as §2
[14] = species on record: Mus musculus; test: GST activity in the cytosols of small bowel mucosa of ICR/Ha mice was determined by using 1-Chloro-2,4-di nitrobenzene as the substrate; assay type: functional; method in brief: as §1
[15] = Tissue acid-soluble sulfhydryl levels of liver of ICR/Ha mice; assay type: functional, Mus musculus; method in brief: as §2
[16] = species on record: Mus musculus; test: GST activity in the cytosols of small bowel mucosa of ICR/Ha mice was determined by using 1-Chloro-2,4-dinitrobenzene as the substrate.; assay type: functional; method in brief: as §1
[17] = species on record: Mus musculus; test: GST activity in the cytosols of small bowel mucosa of ICR/Ha mice was determined by using 1-Chloro-2,4-dinitrobenzene as the substrate; assay type: functional; method in brief: as §1
[18] = species on record: Mus musculus; test: Tissue acid-soluble sulfhydryl levels of liver of ICR/Ha mice. P<0.005; assay type: functional; method in brief: as §2
[19] = species on record: Mus musculus; test: Tissue acid-soluble sulfhydryl levels of small bowel mucosa of ICR/Ha mice. P < 0.005; assay type: functional; method in brief: as §2

| SMILES | Ratio [1] | Specific activity (uM min-1 (mg of protein)-1) [2] | Specific activity (uM min-1 (mg of protein)-1) [3] | Specific activity (uM min-1 (mg of protein)-1) [5] | Ratio [6] | Ratio [7] | Specific activity (uM min-1 (mg of protein)-1) [8] | Ratio [11] | Ratio [4] | Ratio [9] | SH level [10] | SH level [12] | SH level [13] | Specific activity [14] | SH level [15] | Specific activity [16] | Specific activity [17] | SH level [18] | SH level [19] |
| --- | --- | --- | --- | --- | --- | --- | --- | --- | --- | --- | --- | --- | --- | --- | --- | --- | --- | --- | --- |
| C[C@@]12C=Cc3occc3C1CC[C@]13CC(O)C(CCC12)C3 (some centres undefined) | 5.7 | 3.57 | 0.23 | 1.01 | 0.8 | 2.5 | 1.72 | 1.5 | 1.7 | 1.1 |  |  | 10.9 µmol/g |  | 9.5 µM/g |  |  |  |  |
| CC(=O)OC[C@@]1(O)C[C@@]23CCC4C5=C(CC[C@@]4(C)C2CCC1C3)OCC5 (some centres undefined) | 1 | 1.27 |  |  |  | 1.08 |  |  | 1.2 | 1.55 | 7.1 µmol/g | 15.6 µM/g |  |  |  | 0.41 uM min-1 (mg of protein)-1 |  |  |  |
| CC1(O)C[C@@]23CCC4c5ccoc5CC[C@@]4(C)C2CCC1C3 (some centres undefined) | 3.6 | 2.26 | 0.27 | 0.76 | 1 | 1.4 |  | 1 | 1.6 | 2.1 |  | 16.3 µM/g | 8.6 µmol/g | 1.3 uM min-1 (mg of protein)-1 |  |  |  |  |  |
| CC1(O)C[C@@]23CCC4c5ccoc5C=C[C@@]4(C)C2CCC1C3 (some centres undefined) | 4.5 | 2.59 | 0.24 | 0.92 | 0.8 | 1.8 | 1.34 | 1.4 | 1.2 | 0.9 |  |  | 7.7 µmol/g |  | 8.3 µM/g |  |  |  |  |
| C[C@@]12C=Cc3occc3C1CC[C@]13CCC(CCC12)C3 (some centres undefined) | 3.9 | 3.06 | 0.36 | 0.63 | 1.2 | 2.1 |  | 0.9 | 1.2 | 1.1 |  |  | 7.8 µmol/g | 1.18 uM min-1 (mg of protein)-1 | 9.5 µM/g |  |  |  |  |
| C[C@@]12CCc3occc3C1CC[C@]13CCC(CCC12)C3 (some centres undefined) | 2.6 | 2.62 | 0.33 | 0.85 | 1.3 | 1.6 |  | 1.1 | 1.6 | 1.7 |  | 13 µM/g | 8.4 µmol/g | 0.95 uM min-1 (mg of protein)-1 |  |  |  |  |  |
| CC(=O)OC[C@@]1(O)C[C@@]23CC[C@@H]4c5ccoc5CC[C@@]4(C)[C@@H]2CC[C@@H]1C3 [CAFESTOL ACETATE] | 7.5 | 3.24 |  |  |  | 2.74 |  |  | 2 | 1.41 | 12 µmol/g | 14.3 µM/g |  |  |  | 3 uM min-1 (mg of protein)-1 |  |  |  |
| C[C@@]12CCc3occc3C1CC[C@@]13CC(CCC12)C(O)(CO)C3 (some centres undefined) | 3.8 | 3.35 | 0.26 | 0.91 | 1 | 2 | 1.36 | 1.2 | 1.5 | 2 | 7.9 µmol/g | 14.9 µM/g |  |  |  |  |  |  |  |
| C[C@@]12C=Cc3occc3C1CC[C@]13CC(=O)C(CCC12)C3 (some centres undefined) | 6.1 | 3.67 | 0.28 | 1.05 | 1 | 2.6 | 1.84 | 1.6 | 1.6 | 1.3 | 10.4 µmol/g | 11.8 µM/g |  |  |  |  |  |  |  |

More lines, main results first:

| Ratio [1] | Specific activity (uM min-1 (mg of protein)-1) [2] | Specific activity (uM min-1 (mg of protein)-1) [3] | Specific activity (uM min-1 (mg of protein)-1) [5] | Ratio [6] | Ratio [7] | Specific activity (uM min-1 (mg of protein)-1) [8] | Ratio [11] | SMILES | Ratio [4] | Ratio [9] | SH level [10] | SH level [12] | SH level [13] | Specific activity [14] | SH level [15] | Specific activity [16] | Specific activity [17] | SH level [18] | SH level [19] |
| --- | --- | --- | --- | --- | --- | --- | --- | --- | --- | --- | --- | --- | --- | --- | --- | --- | --- | --- | --- |
| 7.3 | 4.3 | 0.29 | 1.4 | 1 | 3 | 2.21 | 2.1 | C[C@@]12C=Cc3occc3C1CC[C@@]13CC(CCC12)C(O)(CO)C3 (some centres undefined) | 2.1 | 1.5 | 13.1 µmol/g | 13 µM/g |  |  |  |  |  |  |  |
| 4.2 | 2.54 | 0.2 | 0.91 | 0.8 | 1.5 |  | 1.2 | C[C@@]12CCc3occc3C1CC[C@]13CC(O)C(CCC12)C3 (some centres undefined) | 2.2 | 1.7 |  | 12.8 µM/g | 11.9 µmol/g | 1.52 uM min-1 (mg of protein)-1 |  |  |  |  |  |
| 5.7 | 2.85 | 0.29 | 0.88 | 1.1 | 1.7 | 2.06 | 1.2 | C[C@@]12CCc3occc3C1CC[C@]13CC(=O)C(CCC12)C3 (some centres undefined) | 1.9 | 1.8 | 10.3 µmol/g | 13.3 µM/g |  |  |  |  |  |  |  |
| 1.4 | 1.48 |  |  |  | 1.25 |  |  | C[C@@]12CC[C@@H]3OCC[C@@H]3C1CC[C@@]13CC(CCC12)[C@@](O)(CO)C3 (some centres undefined) | 1.2 | 1.44 |  |  | 7.4 µmol/g |  | 14.5 µM/g |  | 0.54 uM min-1 (mg of protein)-1 |  |  |
| 5.1 | 2.24 | 0.29 | 0.83 | 1.1 | 1.3 | 1.83 | 1.1 | CC(=O)OC1C[C@@]23CCC4c5ccoc5CC[C@@]4(C)C2CCC1C3 (some centres undefined) | 1.5 | 1.8 | 8.3 µmol/g | 13.3 µM/g |  |  |  |  |  |  |  |
| 6.9 | 3.68 | 0.3 | 0.94 | 1 | 2.6 | 2.06 | 1.4 | CC(=O)OC1C[C@@]23CCC4c5ccoc5C=C[C@@]4(C)C2CCC1C3 (some centres undefined) | 1.7 | 1.1 |  |  | 10.8 µmol/g |  | 10.1 µM/g |  |  |  |  |
| 1.1 | 1.22 |  |  |  | 1.04 |  |  | C[C@@]12CCC3=C(CCO3)C1CC[C@@]13CC(CCC12)[C@@](O)(CO)C3 (some centres undefined) | 1.1 | 1.18 | 6.5 µmol/g | 11.9 µM/g |  |  |  | 0.42 uM min-1 (mg of protein)-1 |  |  |  |
| 1 | 1.25 |  |  |  | 1.06 |  |  | CC(=O)OC[C@@]1(O)C[C@@]23CCC4[C@H]5CCO[C@H]5CC[C@@]4(C)C2CCC1C3 (some centres undefined) | 1.4 | 1.42 |  |  |  |  |  | 0.41 uM min-1 (mg of protein)-1 |  | 14.3 µM/g | 8.2 µM/g |
